Source: ChEMBL document CHEMBL5058577, “EUbOPEN Chemogenomics Library 2 (Multiplex)” (2022)

Tested on: HEK-293T
Test: Multiplex assay against HEK293T
Type: toxicity, cell-based
Details: human
In short: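 Hoechst33342, BioTracker Green Microtubule Cytoskeleton Dye, MitoTracker Red and Annexin V Alexa Fluor 680 were added to live cells at seeding, and imaging on a CQ1 microscope at 37°C and 5% CO2 followed compound addition. Gating by CellPathfinder machine learning separated cells into Hoechst high-intensity objects or normal cells, then normal cells into healthy, pyknosed or fragmented nuclei, then pyknosed cells into mitotic or apoptotic. Per cents of healthy-nucleus cells are reported for the tubulin, mitochondrial-mass and membrane-permeability phenotypes.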

[1] = 12 h, 1 µM, compound concentration 1 uM, replicate 1
[2] = 12 h, 1 µM, compound concentration 1 uM, replicate 2
[3] = 12 h, 10 µM, compound concentration 10 uM, replicate 1
[4] = 12 h, 10 µM, compound concentration 10 uM, replicate 2
[5] = 24 h, 1 µM, compound concentration 1 uM, replicate 1
[6] = 24 h, 1 µM, compound concentration 1 uM, replicate 2
[7] = 24 h, 10 µM, compound concentration 10 uM, replicate 1
[8] = 24 h, 10 µM, compound concentration 10 uM, replicate 2
[9] = 48 h, 1 µM, compound concentration 1 uM, replicate 1
[10] = 48 h, 1 µM, compound concentration 1 uM, replicate 2
[11] = 48 h, 10 µM, compound concentration 10 uM, replicate 1
[12] = 48 h, 10 µM, compound concentration 10 uM, replicate 2

SMILES: C[C@H]1[C@H]2CC[C@H]3[C@@H]4CC=C5C[C@@H](N(C)C)CC[C@]5(C)[C@H]4CC[C@]23CN1C [CONESSINE]
- Population Apoptotic (%) [1]: 35%
- Population Fragmented Nuclei (%) [1]: 5%
- Population Healthy Nuclei (%) [1]: 78%
- Population Hoechst High Intensity Objects (%) [1]: 6%
- Population Membrane Permeable-Phenotype (%) [1]: 0%
- Population Mitochondria Different-Phenotype (%) [1]: 39%
- Population Mitotic Cells (%) [1]: 65%
- Population Normal (%) [1]: 93%
- Population Pyknosed Nuclei (%) [1]: 16%
- Population Tubulin-Different-Phenotype (%) [1]: 26%
- Total Cell Count [1]: 400
- Population Apoptotic (%) [2]: 48%
- Population Fragmented Nuclei (%) [2]: 4%
- Population Healthy Nuclei (%) [2]: 85%
- Population Hoechst High Intensity Objects (%) [2]: 8%
- Population Mitochondria Different-Phenotype (%) [2]: 58%
- Population Mitotic Cells (%) [2]: 51%
- Population Normal (%) [2]: 91%
- Population Pyknosed Nuclei (%) [2]: 10%
- Population Tubulin-Different-Phenotype (%) [2]: 22%
- Total Cell Count [2]: 356
- Population Apoptotic (%) [3]: 35%
- Population Fragmented Nuclei (%) [3]: 6%
- Population Healthy Nuclei (%) [3]: 77%
- Population Hoechst High Intensity Objects (%) [3]: 6%
- Population Membrane Permeable-Phenotype (%) [3]: 1%
- Population Mitochondria Different-Phenotype (%) [3]: 56%
- Population Mitotic Cells (%) [3]: 65%
- Population Normal (%) [3]: 93%
- Population Pyknosed Nuclei (%) [3]: 15%
- Population Tubulin-Different-Phenotype (%) [3]: 38%
- Total Cell Count [3]: 419
- Population Apoptotic (%) [4]: 59%
- Population Fragmented Nuclei (%) [4]: 7%
- Population Healthy Nuclei (%) [4]: 78%
- Population Hoechst High Intensity Objects (%) [4]: 9%
- Population Membrane Permeable-Phenotype (%) [4]: 0%
- Population Mitochondria Different-Phenotype (%) [4]: 62%
- Population Mitotic Cells (%) [4]: 40%
- Population Normal (%) [4]: 90%
- Population Pyknosed Nuclei (%) [4]: 14%
- Population Tubulin-Different-Phenotype (%) [4]: 30%
- Total Cell Count [4]: 384
- Population Apoptotic (%) [5]: 26%
- Population Fragmented Nuclei (%) [5]: 9%
- Population Healthy Nuclei (%) [5]: 80%
- Population Hoechst High Intensity Objects (%) [5]: 5%
- Population Membrane Permeable-Phenotype (%) [5]: 1%
- Population Mitochondria Different-Phenotype (%) [5]: 22%
- Population Mitotic Cells (%) [5]: 73%
- Population Normal (%) [5]: 94%
- Population Pyknosed Nuclei (%) [5]: 10%
- Population Tubulin-Different-Phenotype (%) [5]: 17%
- Total Cell Count [5]: 514
- Population Apoptotic (%) [6]: 25%
- Population Fragmented Nuclei (%) [6]: 8%
- Population Healthy Nuclei (%) [6]: 81%
- Population Hoechst High Intensity Objects (%) [6]: 4%
- Population Membrane Permeable-Phenotype (%) [6]: 0%
- Population Mitochondria Different-Phenotype (%) [6]: 34%
- Population Mitotic Cells (%) [6]: 75%
- Population Normal (%) [6]: 95%
- Population Tubulin-Different-Phenotype (%) [6]: 16%
- Total Cell Count [6]: 484
- Population Apoptotic (%) [7]: 27%
- Population Fragmented Nuclei (%) [7]: 9%
- Population Healthy Nuclei (%) [7]: 79%
- Population Hoechst High Intensity Objects (%) [7]: 6%
- Population Membrane Permeable-Phenotype (%) [7]: 1%
- Population Mitochondria Different-Phenotype (%) [7]: 38%
- Population Mitotic Cells (%) [7]: 72%
- Population Normal (%) [7]: 93%
- Population Pyknosed Nuclei (%) [7]: 11%
- Population Tubulin-Different-Phenotype (%) [7]: 28%
- Total Cell Count [7]: 572
- Population Apoptotic (%) [8]: 47%
- Population Healthy Nuclei (%) [8]: 82%
- Population Hoechst High Intensity Objects (%) [8]: 9%
- Population Membrane Permeable-Phenotype (%) [8]: 0%
- Population Mitochondria Different-Phenotype (%) [8]: 43%
- Population Mitotic Cells (%) [8]: 52%
- Population Normal (%) [8]: 90%
- Population Pyknosed Nuclei (%) [8]: 7%
- Population Tubulin-Different-Phenotype (%) [8]: 24%
- Total Cell Count [8]: 474
- Population Apoptotic (%) [9]: 30%
- Population Fragmented Nuclei (%) [9]: 9%
- Population Healthy Nuclei (%) [9]: 82%
- Population Hoechst High Intensity Objects (%) [9]: 2%
- Population Membrane Permeable-Phenotype (%) [9]: 1%
- Population Mitochondria Different-Phenotype (%) [9]: 18%
- Population Mitotic Cells (%) [9]: 69%
- Population Normal (%) [9]: 97%
- Population Pyknosed Nuclei (%) [9]: 7%
- Population Tubulin-Different-Phenotype (%) [9]: 12%
- Total Cell Count [9]: 735
- Population Apoptotic (%) [10]: 36%
- Population Fragmented Nuclei (%) [10]: 10%
- Population Healthy Nuclei (%) [10]: 83%
- Population Hoechst High Intensity Objects (%) [10]: 4%
- Population Mitochondria Different-Phenotype (%) [10]: 20%
- Population Mitotic Cells (%) [10]: 63%
- Population Normal (%) [10]: 95%
- Population Pyknosed Nuclei (%) [10]: 5%
- Population Tubulin-Different-Phenotype (%) [10]: 11%
- Total Cell Count [10]: 630
- Population Apoptotic (%) [11]: 27%
- Population Fragmented Nuclei (%) [11]: 14%
- Population Healthy Nuclei (%) [11]: 78%
- Population Hoechst High Intensity Objects (%) [11]: 4%
- Population Membrane Permeable-Phenotype (%) [11]: 1%
- Population Mitochondria Different-Phenotype (%) [11]: 23%
- Population Mitotic Cells (%) [11]: 72%
- Population Normal (%) [11]: 95%
- Population Pyknosed Nuclei (%) [11]: 6%
- Population Tubulin-Different-Phenotype (%) [11]: 15%
- Total Cell Count [11]: 767
- Population Apoptotic (%) [12]: 36%
- Population Fragmented Nuclei (%) [12]: 10%
- Population Healthy Nuclei (%) [12]: 81%
- Population Hoechst High Intensity Objects (%) [12]: 5%
- Population Membrane Permeable-Phenotype (%) [12]: 0%
- Population Mitochondria Different-Phenotype (%) [12]: 32%
- Population Mitotic Cells (%) [12]: 63%
- Population Normal (%) [12]: 94%
- Population Pyknosed Nuclei (%) [12]: 7%
- Population Tubulin-Different-Phenotype (%) [12]: 17%
- Total Cell Count [12]: 618

SMILES: CN(C)CCCc1cc(C(=O)Nc2ccc(-c3ccncc3)cc2)ccc1O.Cl.Cl
- Population Apoptotic (%) [1]: 27%
- Population Fragmented Nuclei (%) [1]: 5%
- Population Healthy Nuclei (%) [1]: 79%
- Population Hoechst High Intensity Objects (%) [1]: 9%
- Population Membrane Permeable-Phenotype (%) [1]: 0%
- Population Mitochondria Different-Phenotype (%) [1]: 48%
- Population Mitotic Cells (%) [1]: 72%
- Population Normal (%) [1]: 90%
- Population Pyknosed Nuclei (%) [1]: 14%
- Population Tubulin-Different-Phenotype (%) [1]: 37%
- Total Cell Count [1]: 358
- Population Apoptotic (%) [2]: 37%
- Population Healthy Nuclei (%) [2]: 82%
- Population Hoechst High Intensity Objects (%) [2]: 8%
- Population Mitochondria Different-Phenotype (%) [2]: 58%
- Population Mitotic Cells (%) [2]: 62%
- Population Normal (%) [2]: 91%
- Population Pyknosed Nuclei (%) [2]: 11%
- Population Tubulin-Different-Phenotype (%) [2]: 14%
- Total Cell Count [2]: 367
- Population Apoptotic (%) [3]: 31%
- Population Fragmented Nuclei (%) [3]: 10%
- Population Healthy Nuclei (%) [3]: 81%
- Population Hoechst High Intensity Objects (%) [3]: 6%
- Population Membrane Permeable-Phenotype (%) [3]: 0%
- Population Mitochondria Different-Phenotype (%) [3]: 49%
- Population Mitotic Cells (%) [3]: 68%
- Population Normal (%) [3]: 93%
- Population Pyknosed Nuclei (%) [3]: 7%
- Population Tubulin-Different-Phenotype (%) [3]: 33%
- Total Cell Count [3]: 460
- Population Apoptotic (%) [4]: 60%
- Population Fragmented Nuclei (%) [4]: 11%
- Population Healthy Nuclei (%) [4]: 77%
- Population Hoechst High Intensity Objects (%) [4]: 9%
- Population Membrane Permeable-Phenotype (%) [4]: 2%
- Population Mitochondria Different-Phenotype (%) [4]: 63%
- Population Mitotic Cells (%) [4]: 39%
- Population Normal (%) [4]: 90%
- Population Pyknosed Nuclei (%) [4]: 11%
- Total Cell Count [4]: 391
- Population Apoptotic (%) [5]: 25%
- Population Fragmented Nuclei (%) [5]: 11%
- Population Healthy Nuclei (%) [5]: 78%
- Population Hoechst High Intensity Objects (%) [5]: 5%
- Population Membrane Permeable-Phenotype (%) [5]: 1%
- Population Mitochondria Different-Phenotype (%) [5]: 26%
- Population Mitotic Cells (%) [5]: 74%
- Population Normal (%) [5]: 94%
- Population Pyknosed Nuclei (%) [5]: 10%
- Population Tubulin-Different-Phenotype (%) [5]: 21%
- Total Cell Count [5]: 542
- Population Fragmented Nuclei (%) [6]: 9%
- Population Healthy Nuclei (%) [6]: 83%
- Population Membrane Permeable-Phenotype (%) [6]: 0%
- Population Mitochondria Different-Phenotype (%) [6]: 32%
- Population Mitotic Cells (%) [6]: 75%
- Population Pyknosed Nuclei (%) [6]: 6%
- Population Tubulin-Different-Phenotype (%) [6]: 9%
- Total Cell Count [6]: 486
- Population Apoptotic (%) [7]: 32%
- Population Fragmented Nuclei (%) [7]: 12%
- Population Healthy Nuclei (%) [7]: 77%
- Population Hoechst High Intensity Objects (%) [7]: 5%
- Population Membrane Permeable-Phenotype (%) [7]: 0%
- Population Mitochondria Different-Phenotype (%) [7]: 38%
- Population Mitotic Cells (%) [7]: 67%
- Population Normal (%) [7]: 94%
- Population Pyknosed Nuclei (%) [7]: 9%
- Population Tubulin-Different-Phenotype (%) [7]: 23%
- Total Cell Count [7]: 588
- Population Apoptotic (%) [8]: 47%
- Population Fragmented Nuclei (%) [8]: 15%
- Population Healthy Nuclei (%) [8]: 74%
- Population Hoechst High Intensity Objects (%) [8]: 15%
- Population Mitochondria Different-Phenotype (%) [8]: 48%
- Population Mitotic Cells (%) [8]: 52%
- Population Normal (%) [8]: 84%
- Population Tubulin-Different-Phenotype (%) [8]: 19%
- Total Cell Count [8]: 505
- Population Apoptotic (%) [9]: 23%
- Population Fragmented Nuclei (%) [9]: 11%
- Population Healthy Nuclei (%) [9]: 81%
- Population Hoechst High Intensity Objects (%) [9]: 2%
- Population Membrane Permeable-Phenotype (%) [9]: 2%
- Population Mitochondria Different-Phenotype (%) [9]: 19%
- Population Mitotic Cells (%) [9]: 76%
- Population Normal (%) [9]: 97%
- Population Pyknosed Nuclei (%) [9]: 6%
- Population Tubulin-Different-Phenotype (%) [9]: 14%
- Total Cell Count [9]: 814
- Population Apoptotic (%) [10]: 21%
- Population Fragmented Nuclei (%) [10]: 16%
- Population Healthy Nuclei (%) [10]: 75%
- Population Hoechst High Intensity Objects (%) [10]: 5%
- Population Membrane Permeable-Phenotype (%) [10]: 1%
- Population Mitochondria Different-Phenotype (%) [10]: 24%
- Population Mitotic Cells (%) [10]: 78%
- Population Normal (%) [10]: 94%
- Population Pyknosed Nuclei (%) [10]: 8%
- Population Tubulin-Different-Phenotype (%) [10]: 13%
- Total Cell Count [10]: 596
- Population Apoptotic (%) [11]: 29%
- Population Fragmented Nuclei (%) [11]: 17%
- Population Healthy Nuclei (%) [11]: 75%
- Population Hoechst High Intensity Objects (%) [11]: 5%
- Population Membrane Permeable-Phenotype (%) [11]: 1%
- Population Mitochondria Different-Phenotype (%) [11]: 21%
- Population Mitotic Cells (%) [11]: 70%
- Population Normal (%) [11]: 94%
- Population Pyknosed Nuclei (%) [11]: 6%
- Population Tubulin-Different-Phenotype (%) [11]: 13%
- Total Cell Count [11]: 883
- Population Apoptotic (%) [12]: 58%
- Population Fragmented Nuclei (%) [12]: 15%
- Population Healthy Nuclei (%) [12]: 76%
- Population Hoechst High Intensity Objects (%) [12]: 11%
- Population Membrane Permeable-Phenotype (%) [12]: 0%
- Population Mitochondria Different-Phenotype (%) [12]: 35%
- Population Mitotic Cells (%) [12]: 41%
- Population Normal (%) [12]: 88%
- Population Pyknosed Nuclei (%) [12]: 7%
- Population Tubulin-Different-Phenotype (%) [12]: 20%
- Total Cell Count [12]: 641
